From PubChem BioAssay
Lipid droplet: hepatic lipid droplet formation modulation | AML12 mouse hepatocytes, oleate lipid droplets, BODIPY imaging | inhibition, % at 6.5 µM | actives 0.4% (n = 240,000);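 active = lipid droplet intensity inhibited by at least 50%, with more than 500 cells counted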
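System: AML12 hepatocytes (mouse). Probe or stimulus: oleic acid at 100 µM to induce lipid droplet formation. Times: overnight treatment with compound plus oleate. Detection: Image-based BODIPY and DAPI two-channel analysis. Evaluation: percent inhibition of filter-corrected integrated lipid droplet intensity per well.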
AHR activator: activates the human aryl hydrocarbon receptor; P35869; AHR-responsive luciferase reporter cells, luminescence; activation, % at 5 µM; actives 2.5% (n = 320,000); in the data active = activation above about 47%;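 note: 0% = vehicle wells and 100% = reference agonist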
CR mimetic SO: lowers age-related superoxide in aged yeast cells; S. cerevisiae aged cells, superoxide DHE fluorescence; hits give low values; AID 2690; actives 0.18% (n = 330,000); superoxide response (% of plate mean), % at 10 µM;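 active = superoxide response under a set limit, about three screen SD below normal, cut at about 65% in these data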;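 note: yeast aged for seven days with compound at 30 °C before DHE staining; 100% = average MFI of all compound-treated wells on the plate with controls excluded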
SR-BI DiI-HDL act: SR-BI HDL lipid transfer activation. CHO ldlA[mSR-BI] cells, DiI-HDL uptake fluorescence, 3 h; 100 = double the neutral-control signal. activation, % at 12.5 µM. actives 0.096% (n = 320,000). AID 504775;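 active = mean replicate activation of at least 60% and every replicate at or above 60%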;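 note: 0% = median plate neutral-control signal and 100% = twice that signal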
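Test system: SR-BI-overexpressing, LDLR-lacking CHO cells; Medium: Ham's F12 with 0.5% BSA, HEPES 25 mM, pH 7.4; Schedule: 3 h, 37 °C; Technique: bottom-read fluorescence, 550/595 nm.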
SR-BI DiI inh: mouse SR-BI HDL lipid transfer inhibition. inhibition, % at 12.5 µM. ldlA[mSR-BI] CHO cells, DiI-HDL uptake fluorescence, 3 h. AID 488896. actives 0.96% (n = 320,000). Q61009;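 active = mean replicate inhibition of at least 70% and a set share of replicates each scoring 70 or more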;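 note: 0% = median of neutral control wells and 100% = median of positive control wells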
Target sequence (Q61009 whole entry, looked up): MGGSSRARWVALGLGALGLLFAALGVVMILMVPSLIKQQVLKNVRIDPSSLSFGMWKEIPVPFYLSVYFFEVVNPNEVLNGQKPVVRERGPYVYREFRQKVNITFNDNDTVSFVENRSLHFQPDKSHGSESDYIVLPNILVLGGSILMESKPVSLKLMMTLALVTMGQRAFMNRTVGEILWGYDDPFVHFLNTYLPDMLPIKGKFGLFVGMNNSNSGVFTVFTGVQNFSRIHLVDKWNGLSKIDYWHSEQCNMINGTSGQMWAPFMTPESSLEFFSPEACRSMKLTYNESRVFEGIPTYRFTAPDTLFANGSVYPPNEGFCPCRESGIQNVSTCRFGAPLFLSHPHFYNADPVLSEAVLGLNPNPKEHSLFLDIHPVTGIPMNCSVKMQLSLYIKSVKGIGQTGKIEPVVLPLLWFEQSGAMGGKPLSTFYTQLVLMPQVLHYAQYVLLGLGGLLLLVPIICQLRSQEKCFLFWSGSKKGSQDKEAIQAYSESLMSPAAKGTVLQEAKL
SMARCA2 activ: increases SMARCA2 function in MMTV reporter cells; MG213 cells, MMTV-luciferase reporter, dexamethasone, overnight; activation, % at 9.1 µM; actives 1% (n = 370,000); AID 652017; in the data active = activation above about 7.8%;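 note: 0% = vehicle wells and 100% = reference activator wells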
Superoxide pick: yeast aging superoxide inhibition, cherry pick confirmation | shares compounds with CR mimetic SO | S. cerevisiae aging, superoxide DHE fluorescence; hits give low values | superoxide response (% of plate), % at 10 µM | actives 1% (n = 850);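 active = superoxide signal below 65% of the plate average of sample wells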;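 note: cells aged with compound for 7 days at 30 degrees C before staining; 100% equals mean DHE fluorescence of all compound wells on the plate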
DHE counter: DHE fluorescence interference, counter-screen artifact. S. cerevisiae BY4741, flow cytometry; hits give low values. fluorescence response, % at 10 µM. 850 tested, under 10 active. AID 435000. shares compounds with CR mimetic SO;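 active = fluorescence response below 15%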;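 note: percent of the mean fluorescence averaged over all compound wells on the plate; lower means stronger quenching of DHE signal or ROS scavenging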
Numbers without * were called inactive; / = not tested or not shown. An excerpt weighted towards active compounds, which were near 4.3% of everything screened.

SMILES | Lipid droplet | AHR activator | CR mimetic SO | SR-BI DiI-HDL act | SR-BI DiI inh | SMARCA2 activ | Superoxide pick | DHE counter
CC(=O)O[C@H]1CC[C@]2(C)C3CC[C@]4(C)[C@@H]([C@H](C)/C=C/[C@H](C)C(C)C)CC[C@H]4[C@@]34C=C[C@]2(C1)N(C(=O)c1ccccc1)O4 (some centres not stated) | / | / | / | / | / | -1 | / | /
COC(=O)C1CN(Cc2ccc(F)cc2)CCS(=O)(=O)N1Cc1ccc(OC)cc1 (configuration not stated) | / | / | / | / | / | -2 | / | /
COc1ccc(/C=C2\SC(N3CCCCC3)=NC2=O)cc1 | 12 | 49* | 55* | / | / | 7 | 98 | 99
COC(=O)C1=C(C)N(Cc2ccccc2)C(=S)NC1c1cccc(OC)c1 (configuration not stated) | / | / | / | / | / | 3 | / | /
CN(C(=O)CNC(=O)c1ccccc1OCC(=O)Nc1ccc(I)cc1)c1ccccc1 | / | / | / | / | / | -2 | / | /
CCN(CC)c1ccc2nc3ccccc3[n+](CC)c2c1 | -18 | 1 | 65* | 13 | -13 | / | 82 | 108
C=CCN1C(=O)c2cccc3c(N4CCCCC4)ccc(c23)C1=O | -17 | 2 | 96 | -8 | 8 | 2 | / | /
Cc1ccc(CN2CCSc3ccc(C(=O)NCc4cccnc4)cc32)cc1 | 1 | 8 | 101 | -5 | 5 | -5 | / | /
CCOC(=O)c1ccc(NC(=O)CSc2ccc(-c3ccccn3)nn2)cc1 | -1 | 10 | 114 | 8 | -8 | -2 | 116 | 91
CC1=NN(C(N)=S)C(=O)C1N=Nc1ccc(Cl)cc1 (configuration not stated) | 2 | / | 97 | -6 | 6 | 5 | / | /
CCCCN1CCN(C2=NC(=O)N(c3ccc(Br)cc3)C(=O)C2)CC1 | / | / | / | / | / | -5 | / | /
O=C(NC1CCCCN(Cc2cccc(Cl)c2)C1=O)c1ccc2ccccc2c1 (configuration not stated) | / | / | / | / | / | 2 | / | /
CCN(C(=O)CSc1nnc(-c2cccnc2)n1Cc1ccco1)c1ccccc1C | / | / | / | / | / | -3 | / | /
CC(C)(C)NC(=O)c1cccc2c1-c1ccccc1C2=O | -1 | -1 | 42* | 6 | -6 | -1 | 103 | 111
O=c1cc2c(nn1Cc1ccc(F)cc1)-c1ccccc1CC2 | 4 | 6 | 59* | 1 | -1 | -2 | 97 | 88
O=C(CSc1nc2ccccc2o1)N1CCN(S(=O)(=O)c2ccc3ccccc3c2)CC1 | 14 | 6 | 64* | -10 | 10 | -1 | 111 | 117
Cc1ccccc1NC(=O)N(C)[C@H]1C[C@H]2c3[nH]c4c(-c5ccc6c(c5)OCO6)cccc4c3CCN2C[C@H]1[C@H](C)O | / | / | / | / | / | -3 | / | /
Cc1cccc(C)c1NC(=O)C1C(c2ccc3c(c2)OCO3)=Nc2ccccc2N1C(=O)c1cccc(C(F)(F)F)c1 (configuration not stated) | / | / | / | / | / | -7 | / | /
COc1ccc(C(=O)N2CCC[C@@H]2C(=O)N2CCC[C@@H]2C(=O)NCc2ccccc2)cc1F | / | / | / | / | / | -4 | / | /
COc1ccc2[nH]c(=O)c(-c3noc(-c4ccccc4)n3)cc2c1 | / | 25 | 108 | -10 | 10 | 3 | / | /
O=C(CCn1nnc2ccccc21)N1CCN(c2cccc(C(F)(F)F)c2)CC1 | / | / | / | / | / | -7 | / | /
O[C@H](COc1cccc(F)c1)CN1CCC(C(O)(c2ccccc2)c2ccccc2)CC1 | / | / | / | / | / | -3 | / | /
COc1ccc(N2CCCN(CC(=O)Nc3ccccc3C)CC2)cc1 | / | / | / | / | / | -4 | / | /
O=C(CN1CCN(CC(=O)Nc2ccccc2Cl)CC1)Nc1ccc(F)c(F)c1 | 8 | -1 | 44* | -1 | 1 | -3 | 95 | 94
C[C@H]1COc2cccc(N3CCCC3)c2S(=O)(=O)N1 | / | / | / | / | / | -4 | / | /
SMILES | Lipid droplet | AHR activator | CR mimetic SO | SR-BI DiI-HDL act | SR-BI DiI inh | SMARCA2 activ | Superoxide pick | DHE counter
Cc1ccc(NC(=O)c2ccc(C(=O)c3ccccc3)cc2)nc1 | / | 6 | 63* | -4 | 4 | -1 | 98 | 92
CCOC(=O)c1ccc(NC(=O)Nc2ccn(C)n2)cc1 | 14 | -2 | 63* | 1 | -1 | / | 103 | 96
COC(=O)[C@]12C[C@H](CC(=O)NCc3ccc(OC)c(OC)c3)C(=O)N(CCC3=CCCCC3)C1=C[C@H](C1CCCC1)O[C@@H]2C | / | / | / | / | / | -3 | / | /
CCN(CC)C(=O)c1sc2nc(-c3ccncc3)[nH]c(=O)c2c1C | / | 5 | 104 | 1 | -1 | 0 | / | /
O=C(NCc1ccccc1)c1noc2c1CCCC2 | 0 | 0 | 83 | -7 | 7 | 5 | / | /
CC(C)C1=CC2C3C(=O)N(c4ccccc4)C(=O)C3C1C(=O)C2(C)O (configuration not stated) | / | / | / | / | / | -1 | / | /
CCOC(=O)c1sc(N)c(C#N)c1CSc1nc2ccc(OCC)cc2[nH]1 | / | 19 | 91 | -45 | 45 | -7 | / | /
COC(=O)[C@]12C[C@H](CC(=O)NCc3cccc4ccccc34)C(=O)N(Cc3ccccc3)C1=C[C@H](COCc1ccccc1)O[C@@H]2C | / | / | / | / | / | -2 | / | /
O=C(NCCc1cccc(Cl)c1)c1cccc([N+](=O)[O-])c1 | -17 | 16 | 106 | -21 | 21 | 2 | / | /
FC(F)(F)c1nc2cc3nc4ccccc4[nH]c3cc2n1 | 10 | 55* | 56* | 10 | -10 | -1 | 55* | 94
CNc1cncc(-c2ccc(O)cc2)n1 | / | / | / | / | / | -1 | / | /
C=CCn1cc(/C=N\NC(=O)c2cc3c(ccc4ccccc43)o2)c2ccccc21 | / | -1 | 120 | -1 | 1 | 1 | / | /
Cc1cc(C)c(C#N)c(Nc2ccccc2C)n1 | 1 | 15 | 98 | / | / | -2 | / | /
COc1ccc(CN(C)C(C#Cc2ccccc2)Cc2ccccc2)c(OC)c1 (configuration not stated) | / | / | / | / | / | -3 | / | /
COc1cc(NC(=O)CSc2nnc3n2C(C)(C)Cc2ccccc2-3)cc(OC)c1 | / | -10 | 65* | 6 | -6 | 0 | 102 | 107
O=C1COc2ccc(C(=O)NCc3ccc4c(c3)OCO4)cc2N1 | -8 | 6 | 64* | 38 | -38 | -1 | 97 | 94
O=S(=O)(CC1NCc2cc(F)ccc21)NCc1ccccc1 (configuration not stated) | / | / | / | / | / | -2 | / | /
CCN(CC)C(=O)c1ncn2c1C(=O)NC[C@@H]2C | / | / | / | / | / | -1 | / | /
Cc1cc(-c2n[nH]c(=S)n2Cc2ccco2)nn1C | -18 | 7 | 65* | 16 | -16 | -2 | 102 | 98
COc1ccc(/C=N/NC(=O)CCN2CCN(c3ccccc3)CC2)c(OC)c1OC | 5 | 6 | 62* | -27 | 27 | -4 | 108 | 106
COc1ccc(NC(=O)CN2CCN(c3ccccn3)CC2)cc1Cl | -1 | -1 | 55* | 10 | -10 | -1 | 99 | 97
